Here are results for 4 molecules from ChEMBL document CHEMBL1165947, “Synthesis and antitumor activity of 2,5-bis(3'-indolyl)-furans and 3,5-bis(3'-indolyl)-isoxazoles, nortopsentin analogues” (Bioorg Med Chem, 2010).

≈ marks a conversion by molar mass, not a printed value.

Common to all, as to type: functional, cell-based
The subject of one assay is P388. Description: Cytotoxicity against mouse P388 cells.
Assay [1] can be described thus: Cytotoxicity against human PC3M cells after 4 days by modified propidium iodide staining-based fluorescence assay. To be noted: PC-3M, 96 h. Put shortly:
(§1)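 Cells cultured in RPMI 1640 with 10% fetal calf serum and 0.1 mg/mL gentamicin at 37 °C, 5% CO2. Cells from exponential cultures were trypsinized and plated at 4.000-20.000 cells/well by line. After 24 h recovery, compounds were added at five log-spaced concentrations (highest 100 μg/mL) for 4 days. Proliferation was read as DNA content with aqueous propidium iodide (7 μg/ml), fluorescence ex 530/em 620 nm. Points were run in triplicate.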

Another assay relates to DU-145. Description: Cytotoxicity against human DU145 cells after 4 days by modified propidium iodide staining-based fluorescence assay. The note with it: DU-145, 96 h. Put shortly: as §1
For another assay, the system named is SF-268. Description: Cytotoxicity against human SF268 cells after 4 days by modified propidium iodide staining-based fluorescence assay. The note with it: SF-268, 96 h. Put shortly:
as §1

Assay [2] is described as follows: Cytotoxicity against human LXFA 289L cells after 4 days by modified propidium iodide staining-based fluorescence assay. To be noted: 96 h. Put shortly: as §1
Assay [3] in a line: Cytotoxicity against human UXF 1138L cells after 4 days by modified propidium iodide staining-based fluorescence assay. To be noted: 96 h. The procedure, abridged: as §1
In another assay the test system is OVCAR-3. Put plainly: Cytotoxicity against human OVCAR-3 cells after 4 days by modified propidium iodide staining-based fluorescence assay. To be noted: OVCAR-3, 96 h. Put shortly: as §1
The next assay relates to A549. Description: Cytotoxicity against human A549 cells after 4 days by modified propidium iodide staining-based fluorescence assay. The note with it: A549, 96 h. Put shortly:
as §1

For a further assay, the system named is T-24. Description: Cytotoxicity against human T24 cells after 4 days by modified propidium iodide staining-based fluorescence assay. To be noted: T-24, 96 h. Put shortly:
as §1

For a further assay, the system named is PANC-1. Put plainly: Cytotoxicity against human PANC1 cells after 4 days by modified propidium iodide staining-based fluorescence assay. The note with it: PANC-1, 96 h. The procedure, abridged:
as §1

A short description of assay [4]: Cytotoxicity against human 1752L cells after 4 days by modified propidium iodide staining-based fluorescence assay. The note with it: 96 h. Put shortly:
as §1

Another assay relates to CWR22R. Description: Cytotoxicity against human 22Rv1 cells after 4 days by modified propidium iodide staining-based fluorescence assay. To be noted: 22Rv1, 96 h. The procedure, abridged:
as §1

The nature of assay [5]: Cytotoxicity against human GXF251L cells after 4 days by modified propidium iodide staining-based fluorescence assay. The note with it: GXF 251L, 96 h. The procedure, abridged:
as §1

Another assay concerns MCF7. Put plainly: Cytotoxicity against human MCF7 cells after 4 days by modified propidium iodide staining-based fluorescence assay. The note with it: MCF7, 96 h. Put shortly:
as §1

For a further assay, the system named is HCT-116. Description: Cytotoxicity against human HCT116 cells after 4 days by modified propidium iodide staining-based fluorescence assay. The note with it: HCT-116, 96 h. Put shortly:
as §1

The nature of assay [6]: Cytotoxicity against human LXFA 526L cells after 4 days by modified propidium iodide staining-based fluorescence assay. To be noted: 96 h. The procedure, abridged: as §1
Assay [7] can be described thus: Cytotoxicity against human 1657L cells after 4 days by modified propidium iodide staining-based fluorescence assay. To be noted: 96 h. The procedure, abridged:
as §1

Assay [8] can be described thus: Cytotoxicity against human LXFL 1121L cells after 4 days by modified propidium iodide staining-based fluorescence assay. The note with it: 96 h. The procedure, abridged:
as §1

Assay [9] in a line: Cytotoxicity against human MEXF 520L cells after 4 days by modified propidium iodide staining-based fluorescence assay. To be noted: 96 h. The procedure, abridged: as §1
Assay [10] in a line: Cytotoxicity against human MEXF 462NL cells after 4 days by modified propidium iodide staining-based fluorescence assay. To be noted: 96 h. The procedure, abridged: as §1
Assay [11] is described as follows: Cytotoxicity against human 899L cells after 4 days by modified propidium iodide staining-based fluorescence assay. The note with it: 96 h. The procedure, abridged: as §1
Assay [12] is described as follows: Cytotoxicity against human BXF 1218L cells after 4 days by modified propidium iodide staining-based fluorescence assay. The note with it: 96 h. The procedure, abridged:
as §1

A short description of assay [13]: Cytotoxicity against human MEXF 276L cells after 4 days by modified propidium iodide staining-based fluorescence assay. To be noted: MEXF276L, 96 h. Put shortly:
as §1

The test system of the next assay is LNCaP. Put plainly: Cytotoxicity against human LNCAP cells after 4 days by modified propidium iodide staining-based fluorescence assay. The note with it: 96 h. The procedure, abridged:
as §1

Assay [14] can be described thus: Cytotoxicity against human 1781L cells after 4 days by modified propidium iodide staining-based fluorescence assay. The note with it: 96 h. The procedure, abridged:
as §1

Assay [15] can be described thus: Cytotoxicity against human RXF 486L cells after 4 days by modified propidium iodide staining-based fluorescence assay. The note with it: 96 h. The procedure, abridged: as §1
The test system of the next assay is HT-29. Description: Cytotoxicity against human HT-29 cells after 4 days by modified propidium iodide staining-based fluorescence assay. To be noted: HT-29, 96 h. The procedure, abridged: as §1
The nature of assay [16]: Cytotoxicity against human MAXF 401NL cells after 4 days by modified propidium iodide staining-based fluorescence assay. To be noted: 96 h. The procedure, abridged:
as §1

For the next assay, the system named is NCI-H460. Put plainly: Cytotoxicity against human H460 cells after 4 days by modified propidium iodide staining-based fluorescence assay. The note with it: NCI-H460, 96 h. The procedure, abridged:
as §1

Assay [17] is described as follows: Cytotoxicity against human LXFA 629L cells after 4 days by modified propidium iodide staining-based fluorescence assay. The note with it: 96 h. Put shortly:
as §1

In the assay with P388, `Cn1c(-c2cn(C)c3ccccc23)cnc1-c1cn(C)c2cc(Br)ccc12` [N-METHYL NORTOPSENTIN B] returned a 50% inhibitory concentration (IC50) of 800 nM.

On to `Cn1c(-c2cn(C)c3cc(Br)ccc23)cnc1-c1cn(C)c2cc(Br)ccc12` [N-METHYL NORTOPSENTIN A], for which, in the assay on P388, the concentration for half-maximal inhibition (IC50) worked out at 800 nM.

On to `Cn1cc(-c2cc(-c3cn(C)c4ccccc34)on2)c2ccccc21`, for which the half-inhibitory concentration (IC50) in assay [1] is 28.1 µg/mL (≈ 85.8 µM); in the assay with DU-145, 18.3 µg/mL (≈ 55.9 µM); in the assay with SF-268, 24.6 µg/mL (≈ 75.1 µM); in [2], 18.7 µg/mL (≈ 57.1 µM); in [3], 4.8 µg/mL (≈ 14.7 µM); with OVCAR-3, 11.1 µg/mL (≈ 33.9 µM). The IC50 was 5.1 µg/mL (≈ 15.6 µM) in the assay with A549; 40.6 µg/mL (≈ 124 µM) in the assay on T-24; 8.8 µg/mL (≈ 26.9 µM) in the assay on PANC-1; 24.2 µg/mL (≈ 73.9 µM) in [4]; 14.1 µg/mL (≈ 43.1 µM) in the assay on CWR22R; 7.2 µg/mL (≈ 22 µM) in [5]. The IC50 with MCF7 is 21.5 µg/mL (≈ 65.7 µM); with HCT-116, 29.5 µg/mL (≈ 90.1 µM); in [6] it was 11.5 µg/mL (≈ 35.1 µM); in assay [7], 29.9 µg/mL (≈ 91.3 µM); in assay [8] it was 21 µg/mL (≈ 64.1 µM); in [9] it was 24.1 µg/mL (≈ 73.6 µM). In addition, the IC50 came to 37.8 µg/mL (≈ 115 µM) in assay [10]; 14.9 µg/mL (≈ 45.5 µM) in assay [11]; 20 µg/mL (≈ 61.1 µM) in assay [12]; 13.3 µg/mL (≈ 40.6 µM) in assay [13]; 11.5 µg/mL (≈ 35.1 µM) in the assay on LNCaP; 38.7 µg/mL (≈ 118 µM) in assay [14]. In addition, the IC50 in assay [15] is 29.3 µg/mL (≈ 89.5 µM); with HT-29, 32.7 µg/mL (≈ 99.9 µM); in assay [16] it was 28.8 µg/mL (≈ 88 µM); with NCI-H460, 18.4 µg/mL (≈ 56.2 µM); in assay [17] it was 4.2 µg/mL (≈ 12.8 µM).

Regarding `Brc1ccc2c(-c3c[nH]c(-c4c[nH]c5ccccc45)n3)c[nH]c2c1` [NORTOPSENTIN C], in the assay on P388, the IC50 turned out to be 4500 nM.

In general, IC50 refers to the concentration that gives 50% inhibition. Low readings indicate higher potency, high ones lower potency.
